Here are results for 39 compounds from ChEMBL document CHEMBL4513216, “Probing the Open Global Health Chemical Diversity Library for Multistage-Active Starting Points for Next-Generation Antimalarials” (ACS Infect Dis, 2020).

The series can be described thus: Toxicity liver stage against HepG2, at 10uM. The settings on record: human, HepG2-A16-CD81EGFP cells; read-out: INHIBITION
On the set-up: test concentration 10 uM, cell line HepG2-A16-CD81EGFP. The class given is cell-based. The gist of the method: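 Uninfected HepG2-A16-CD81EGFP cells, 3 × 10^3 per well, 1536-well, plated on prespotted compound at 10 μM final, parasite-free screening media added to match infected plates; puromycin 10 μM positive, DMSO 0.5% negative; run in parallel with 48 h PbLuc assay at 37 °C, 5% CO2; viability by CellTiter-Glo luminescence, normalized to controls.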

Turning to `COCC(O)CN(C)c1ccnc2cc(Br)ccc12` (centres undefined), the cytotoxicity at 10 µM is 5.02%.
As to `COc1ccc([C@@H]2CN(C(=O)c3cscn3)C[C@H]2C(=O)O)cc1`, the cytotoxicity at 10 µM is -18.2%.
Next, `O=C(Cn1cc(-c2ccccc2)cn1)NC(C1CC1)C1CC1`: -5%.
The same measure for `O=C(c1ccncc1)N1Cc2ccccc2OC2(CCOCC2)C1`: -1.03%; for `COCCN1CCC2(CC1)CC(OCC1CC1)c1ccc(C)cc12` (centres undefined): 15.5%.
Regarding `OC[C@H]1CCCN1c1nccc(-c2cncnc2C2CCCCC2)n1`, the cytotoxicity at 10 µM amounted to 0.0815%.
The same measure for `CN(CC(=O)N1CCC(N(C)c2ccccc2)CC1)c1cnccn1`: -6.6%.
Take `CN(Cc1ccco1)[C@@H]1CN(C(=O)c2ccnnc2)C[C@@H]2CCCO[C@@H]21`: the cytotoxicity at 10 µM is -10.5%.
With `O=C(c1cscn1)N1CCc2ncnc(-c3cccnc3)c2CC1`, the cytotoxicity at 10 µM is -1.6%.
Next, `CC(C)Cc1cc(CNC(=O)C2CCCN(C(=O)N(C)C)C2)no1` (centres undefined): 2.31%; `CC(=O)c1cc(C(=O)N2Cc3ccccc3OC3(CCOCC3)C2)cs1`: -20%.
Next, `Cc1ccc(C)c(OCCN(C)C(=O)C2CCCN2C(N)=O)c1C` (centres undefined): -1.01%.
Take `CN(C)CCN1CCC2(CCN(C(=O)c3cccnc3)CC2)C1=O`: the cytotoxicity at 10 µM came to 2.61%.
Next, `Cc1cc(C)n(CCCN(C)c2cc(N(C)C)ncn2)n1`: 3.85%; `COc1ccccc1CN1C[C@@H](F)[C@@H](OCc2nc3cnccc3[nH]2)C1`: -6.66%.
In the case of `COCCN1C=NC2(CCC(C(=O)Nc3ccc(C)cc3)CC2)C1=O` (centres undefined), the cytotoxicity at 10 µM is 15.1%.
The same measure for `Cc1ccsc1-c1nccn1CCN(C)S(C)(=O)=O`: -7.36%.
The same measure for `COc1ccc2c(c1)C(NCCc1ncc(C)s1)CCCO2` (centres undefined): -3.86%; for `Cc1ccc(-c2nnc(C(C)N3CCn4c(C)nnc4C3)o2)cc1` (centres undefined): -7.33%; for `O=C(NCC1(O)CCCC1)c1ccc2nsnc2c1`: -5.37%.
As for `CN(C)C(=O)c1cccc(NC(=O)CN2CCCCC2C2OCCO2)c1` (centres undefined), the cytotoxicity at 10 µM was -6.95%.
The same measure for `CC(C)(C)C1CCC(NCCN2CCOCC2)CC1` (centres undefined): 0.741%; for `Cc1oncc1NS(=O)(=O)c1c[nH]c2ncccc12`: -7.49%.
Next, `Cc1csc(CNC(=O)N(C)Cc2ccc([S+](C)[O-])cc2)n1` (centres undefined): 4.53%.
On to `Cn1cc(C#N)cc1C(=O)NC1(C#N)CCSCC1`, for which the cytotoxicity at 10 µM was -7.23%.
With `CC1CCN(S(=O)(=O)c2cccn(CC(=O)NC3CCCC3)c2=O)CC1`, the cytotoxicity at 10 µM is -14.6%.
For the compound `COCCN1CCCC2(CCN(Cc3noc(C4CCCC4)n3)C2)C1=O` (centres undefined), the cytotoxicity at 10 µM was 3.96%.
The same measure for `NS(=O)(=O)NCc1cc(-c2ccc(C(F)(F)F)cc2)n[nH]1`: -6.11%.
Next, `O=C(O)c1cnc(N2CCCC2)nc1COc1ccc(F)cc1`: -1.14%.
The same measure for `Nc1nc(CNc2ncnc3c2CCN(Cc2ccoc2)CC3)cs1`: 1.63%; for `CC(C)N1CCN(CCn2cnc3c(F)cccc3c2=O)CC1`: 1.64%; for `CCc1nc(CN2CCCN(C(=O)c3c(C)noc3C)CC2)cs1`: 1.74%.
Consider `Cc1nc(COc2ccc(OC3CCCCNC3=O)cc2)oc1C` (centres undefined), for which the cytotoxicity at 10 µM turned out to be 15.2%.
On to `Cc1cccc(OCC(=O)N2CCN(C3CCOC3=O)CC2)c1C` (centres undefined), for which the cytotoxicity at 10 µM was -15%.
For `CC(=O)N1CCCN(C(=O)NC(C)Cn2ccnc2)CC1` (centres undefined), the cytotoxicity at 10 µM is 4.52%.
Take `O=C(Cc1ccc(F)cc1)NS(=O)(=O)c1ccc(F)c(F)c1`: the cytotoxicity at 10 µM was -9.07%.
Next, `Cc1cc(NC2CCN(Cc3ccccn3)CC2)n2nc(C)c(C)c2n1`: 0.951%; `Cc1cccc(CNCc2c(C(C)C)nn(C)c2N2CCOCC2)n1`: -9.4%; `COCCNS(=O)(=O)c1cccc(CSC)c1`: 11.9%.
